# Results as given in ChEMBL document CHEMBL1142454, “Synthesis and evaluation of novel 4-amino-4,6-androstadiene-3,17-dione: an analog of formestane” (2008).
# System: UACC-257
# Assay: Antitumor activity against human UACC-257 cells assessed as reduction of cell growth at 10 uM after 48 hrs by SRB assay
# Type: functional
# Design: scale not given: the % may be the effect or the level left
# Summary of the method: (§1)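 NCI-60 one-dose primary screen at 10^-5 M final. Cells grown in RPMI 1640 with 5% FBS and 2 mM L-glutamine, plated at 5000–40,000 cells/well and preincubated 24 h at 37 °C, 5% CO2. Drug stocks in DMSO, diluted in medium with gentamicin. Exposure 48 h, then fixed in situ with TCA (10% final) for 60 min at 4 °C. Stained with 0.4% SRB in 1% acetic acid, bound dye solubilized in 10 mM trizma base, absorbance read at 515 nm. Reported as mean growth percent; negative values indicate cell kill.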
row,SMILES,Activity [%]
1,C[C@]12CC[C@H]3[C@@H](CCC4=CC(=O)CC[C@@]43CF)[C@@H]1CCC2=O,97.04

# System: SK-MEL-5
# Assay: Antitumor activity against human SK-MEL-5 cells assessed as reduction of cell growth at 10 uM after 48 hrs by SRB assay
# Type: functional
# Design: scale not given: the % may be the effect or the level left
# Summary of the method: (§2)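 NCI 60-cell-line primary screen, single dose 10^-5 M (final). Cells grown in RPMI 1640 with 5% FBS and 2 mM L-glutamine, seeded at 5000–40,000 cells/well and preincubated 24 h at 37 °C, 5% CO2. Compound is dissolved in DMSO, diluted in medium with gentamicin, and exposed 48 h. Cells are fixed with 10% TCA (final) and stained with 0.4% SRB; absorbance is read at 515 nm. Readout is growth percentage.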
row,SMILES,Activity [%]
1,C[C@]12CC[C@H]3[C@@H](CCC4=CC(=O)CC[C@@]43CF)[C@@H]1CCC2=O,108.7

# System: SK-MEL-2
# Assay: Antitumor activity against human SK-MEL-2 cells assessed as reduction of cell growth at 10 uM after 48 hrs by SRB assay
# Type: functional
# Design: scale not given: the % may be the effect or the level left
# Summary of the method: as §2
row,SMILES,Activity [%]
1,C[C@]12CC[C@H]3[C@@H](CCC4=CC(=O)CC[C@@]43CF)[C@@H]1CCC2=O,97.19

# System: Malme-3M
# Assay: Antitumor activity against human MALME-3M cells assessed as reduction of cell growth at 10 uM after 48 hrs by SRB assay
# Type: functional
# Design: scale not given: the % may be the effect or the level left
# Summary of the method: as §2
row,SMILES,Activity [%]
1,C[C@]12CC[C@H]3[C@@H](CCC4=CC(=O)CC[C@@]43CF)[C@@H]1CCC2=O,94.17

# System: M14
# Assay: Antitumor activity against human M14 cells assessed as reduction of cell growth at 10 uM after 48 hrs by SRB assay
# Type: functional
# Design: scale not given: the % may be the effect or the level left
# Summary of the method: as §2
row,SMILES,Activity [%]
1,C[C@]12CC[C@H]3[C@@H](CCC4=CC(=O)CC[C@@]43CF)[C@@H]1CCC2=O,102.8

# System: LOX IMVI
# Assay: Antitumor activity against human LOXIMVI cells assessed as reduction of cell growth at 10 uM after 48 hrs by SRB assay
# Type: functional
# Design: scale not given: the % may be the effect or the level left
# Summary of the method: as §2
row,SMILES,Activity [%]
1,C[C@]12CC[C@H]3[C@@H](CCC4=CC(=O)CC[C@@]43CF)[C@@H]1CCC2=O,96.65

# System: RXF 393
# Assay: Antitumor activity against human RXF 393 cells assessed as reduction of cell growth at 10 uM after 48 hrs by SRB assay
# Type: functional
# Design: scale not given: the % may be the effect or the level left
# Summary of the method: as §2
row,SMILES,Activity [%]
1,C[C@]12CC[C@H]3[C@@H](CCC4=CC(=O)CC[C@@]43CF)[C@@H]1CCC2=O,67.71

# System: CAKI-1
# Assay: Antitumor activity against human Caki-1 cells assessed as reduction of cell growth at 10 uM after 48 hrs by SRB assay
# Type: functional
# Design: scale not given: the % may be the effect or the level left
# Summary of the method: as §2
row,SMILES,Activity [%]
1,C[C@]12CC[C@H]3[C@@H](CCC4=CC(=O)CC[C@@]43CF)[C@@H]1CCC2=O,111

# System: ACHN
# Assay: Antitumor activity against human ACHN cells assessed as reduction of cell growth at 10 uM after 48 hrs by SRB assay
# Type: functional
# Design: scale not given: the % may be the effect or the level left
# Summary of the method: as §2
row,SMILES,Activity [%]
1,C[C@]12CC[C@H]3[C@@H](CCC4=CC(=O)CC[C@@]43CF)[C@@H]1CCC2=O,119.9

# System: A498
# Assay: Antitumor activity against human A-498 cells assessed as reduction of cell growth at 10 uM after 48 hrs by SRB assay
# Type: functional
# Design: scale not given: the % may be the effect or the level left
# Summary of the method: as §2
row,SMILES,Activity [%]
1,C[C@]12CC[C@H]3[C@@H](CCC4=CC(=O)CC[C@@]43CF)[C@@H]1CCC2=O,111.1

# System: not listed separately
# Assay: Antitumor activity against human 786-O cells assessed as reduction of cell growth at 10 uM after 48 hrs by SRB assay
# Type: functional, 786-0
# Design: scale not given: the % may be the effect or the level left
# Summary of the method: as §2
row,SMILES,Activity [%]
1,C[C@]12CC[C@H]3[C@@H](CCC4=CC(=O)CC[C@@]43CF)[C@@H]1CCC2=O,105.6

# System: SR
# Assay: Antitumor activity against human SR cells assessed as reduction of cell growth at 10 uM after 48 hrs by SRB assay
# Type: functional
# Design: scale not given: the % may be the effect or the level left
# Summary of the method: as §1
row,SMILES,Activity [%]
1,C[C@]12CC[C@H]3[C@@H](CCC4=CC(=O)CC[C@@]43CF)[C@@H]1CCC2=O,118.7

# System: MOLT-4
# Assay: Antitumor activity against human MOLT-4 cells assessed as reduction of cell growth at 10 uM after 48 hrs by SRB assay
# Type: functional
# Design: scale not given: the % may be the effect or the level left
# Summary of the method: as §2
row,SMILES,Activity [%]
1,C[C@]12CC[C@H]3[C@@H](CCC4=CC(=O)CC[C@@]43CF)[C@@H]1CCC2=O,106.1

# System: K562
# Assay: Antitumor activity against human K-562 cells assessed as reduction of cell growth at 10 uM after 48 hrs by SRB assay
# Type: functional
# Design: scale not given: the % may be the effect or the level left
# Summary of the method: as §2
row,SMILES,Activity [%]
1,C[C@]12CC[C@H]3[C@@H](CCC4=CC(=O)CC[C@@]43CF)[C@@H]1CCC2=O,93.48

# System: HL-60(TB)
# Assay: Antitumor activity against human HL-60(TB) cells assessed as reduction of cell growth at 10 uM after 48 hrs by SRB assay
# Type: functional
# Design: scale not given: the % may be the effect or the level left
# Summary of the method: as §2
row,SMILES,Activity [%]
1,C[C@]12CC[C@H]3[C@@H](CCC4=CC(=O)CC[C@@]43CF)[C@@H]1CCC2=O,112.8

# System: CCRF-CEM
# Assay: Antitumor activity against human CCRF-CEM cells assessed as reduction of cell growth at 10 uM after 48 hrs by SRB assay
# Type: functional
# Design: scale not given: the % may be the effect or the level left
# Summary of the method: as §2
row,SMILES,Activity [%]
1,C[C@]12CC[C@H]3[C@@H](CCC4=CC(=O)CC[C@@]43CF)[C@@H]1CCC2=O,88.21

# System: SK-OV-3
# Assay: Antitumor activity against human SKOV3 cells assessed as reduction of cell growth at 10 uM after 48 hrs by SRB assay
# Type: functional
# Design: scale not given: the % may be the effect or the level left
# Summary of the method: as §2
row,SMILES,Activity [%]
1,C[C@]12CC[C@H]3[C@@H](CCC4=CC(=O)CC[C@@]43CF)[C@@H]1CCC2=O,120.5

# System: OVCAR-5
# Assay: Antitumor activity against human OVCAR5 cells assessed as reduction of cell growth at 10 uM after 48 hrs by SRB assay
# Type: functional
# Design: scale not given: the % may be the effect or the level left
# Summary of the method: as §2
row,SMILES,Activity [%]
1,C[C@]12CC[C@H]3[C@@H](CCC4=CC(=O)CC[C@@]43CF)[C@@H]1CCC2=O,118.37

# System: OVCAR-3
# Assay: Antitumor activity against human OVCAR-3 cells assessed as reduction of cell growth at 10 uM after 48 hrs by SRB assay
# Type: functional
# Design: scale not given: the % may be the effect or the level left
# Summary of the method: as §2
row,SMILES,Activity [%]
1,C[C@]12CC[C@H]3[C@@H](CCC4=CC(=O)CC[C@@]43CF)[C@@H]1CCC2=O,119.07
